# From ChEMBL document CHEMBL5724801, “EUbOPEN Chemogenomics Library - Multiplex” (2024)
# “And” between values parts separate entries of the source, which are not always exact repeats. Equal values may be shown once.
# How the values were obtained:
# HEK-293T = assay: Multiplex assay against HEK293T; assay type: toxicity, cell-based; conditions: human
# In short: (§1)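 At seeding, live cells were stained with Hoechst33342, BioTracker Green Microtubule Cytoskeleton Dye, MitoTracker Red and Annexin V Alexa Fluor 680. After compound addition they were imaged on a CQ1 microscope at 37°C and 5% CO2, and CellPathfinder machine-learning gating sorted them into Hoechst high-intensity objects or normal cells, with normal cells further split into healthy, pyknosed or fragmented nuclei and pyknosed cells into mitotic or apoptotic. Tubulin, mitochondrial-mass and membrane-permeability phenotypes are given as per cents of cells with healthy nuclei.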
# U2OS = assay: Multiplex assay against U2OS; assay type: toxicity, cell-based; conditions: human; in short: as §1
# [1] = 24 h, 1 µM, compound concentration 1 uM
# [2] = 24 h, 10 µM, compound concentration 10 uM
# [3] = 48 h, 1 µM, compound concentration 1 uM
# [4] = 48 h, 10 µM, compound concentration 10 uM
# [5] = 12 h, 1 µM, compound concentration 1 uM
# [6] = 12 h, 10 µM, compound concentration 10 uM
smiles,measurement,setting,value
Clc1ccccc1C(c1ccccc1)(c1ccccc1)n1cccn1,Population Tubulin-Different-Phenotype (%),HEK-293T; [1],9.78% and 7.89%
same,Population Apoptotic (%),HEK-293T; [2],19.64% and 15.94%
same,Population Fragmented Nuclei (%),HEK-293T; [2],2.8% and 0.54%
same,Population Healthy Nuclei (%),HEK-293T; [2],71.1% and 24.46%
same,Population Hoechst High Intensity Objects (%),HEK-293T; [2],0.23% and 0%
same,Population Membrane Permeable-Phenotype (%),HEK-293T; [2],1.31% and 0%
same,Population Mitochondria Different-Phenotype (%),HEK-293T; [2],27.87% and 13.33%
same,Population Mitotic Cells (%),HEK-293T; [2],80.36% and 84.06%
same,Population Normal (%),HEK-293T; [2],99.77% and 100%
same,Population Pyknosed Nuclei (%),HEK-293T; [2],26.11% and 75%
same,Total Cell Count,HEK-293T; [2],430 and 184
same,Population Apoptotic (%),HEK-293T; [3],7.89% and 12.96%
same,Population Fragmented Nuclei (%),HEK-293T; [3],3.42% and 3.98%
same,Population Healthy Nuclei (%),HEK-293T; [3],87.9% and 72.12%
same,Population Hoechst High Intensity Objects (%),HEK-293T; [3],0% and 1.74%
same,Population Membrane Permeable-Phenotype (%),HEK-293T; [3],5.37% and 2.45%
same,Population Mitochondria Different-Phenotype (%),HEK-293T; [3],12.03% and 23.31%
same,Population Mitotic Cells (%),HEK-293T; [3],92.11% and 87.04%
same,Population Normal (%),HEK-293T; [3],100% and 98.26%
same,Population Pyknosed Nuclei (%),HEK-293T; [3],8.68% and 23.89%
same,Population Apoptotic (%),HEK-293T; [4],9.93% and 27.4%
same,Population Fragmented Nuclei (%),HEK-293T; [4],4.13% and 2.25%
same,Population Healthy Nuclei (%),HEK-293T; [4],81.99% and 70.41%
same,Population Hoechst High Intensity Objects (%),HEK-293T; [4],0%
same,Population Membrane Permeable-Phenotype (%),HEK-293T; [4],8.52% and 2.66%
same,Population Mitochondria Different-Phenotype (%),HEK-293T; [4],24.73% and 43.09%
same,Population Mitotic Cells (%),HEK-293T; [4],90.07% and 72.6%
same,Population Normal (%),HEK-293T; [4],100%
same,Population Pyknosed Nuclei (%),HEK-293T; [4],13.88% and 27.34%
same,Population Apoptotic (%),U2OS; [5],52.94% and 50%
same,Population Fragmented Nuclei (%),U2OS; [5],0.85% and 6.19%
same,Population Healthy Nuclei (%),U2OS; [5],94.3% and 76.11%
same,Population Hoechst High Intensity Objects (%),U2OS; [5],0%
same,Population Membrane Permeable-Phenotype (%),U2OS; [5],0.91% and 5.81%
same,Population Mitochondria Different-Phenotype (%),U2OS; [5],0.6% and 8.14%
same,Population Mitotic Cells (%),U2OS; [5],47.06% and 50%
same,Population Normal (%),U2OS; [5],100%
same,Population Tubulin-Different-Phenotype (%),U2OS; [5],1.51% and 2.33%
same,Population Apoptotic (%),U2OS; [6],36% and 44%
same,Population Fragmented Nuclei (%),U2OS; [6],1.64% and 4.81%
same,Population Healthy Nuclei (%),U2OS; [6],84.7% and 71.15%
same,Population Hoechst High Intensity Objects (%),U2OS; [6],0%
same,Population Membrane Permeable-Phenotype (%),U2OS; [6],2.58% and 8.11%
same,Population Mitotic Cells (%),U2OS; [6],64% and 56%
same,Population Normal (%),U2OS; [6],100%
same,Population Pyknosed Nuclei (%),U2OS; [6],13.66% and 24.04%
same,Population Tubulin-Different-Phenotype (%),U2OS; [6],4.19% and 5.41%
same,Population Apoptotic (%),U2OS; [1],37.5% and 52.38%
same,Population Fragmented Nuclei (%),U2OS; [1],0.42% and 4.86%
same,Population Healthy Nuclei (%),U2OS; [1],89.47% and 80.56%
same,Population Hoechst High Intensity Objects (%),U2OS; [1],0%
same,Population Membrane Permeable-Phenotype (%),U2OS; [1],0.71% and 2.59%
same,Population Mitochondria Different-Phenotype (%),U2OS; [1],0% and 6.9%
same,Population Mitotic Cells (%),U2OS; [1],62.5% and 47.62%
same,Population Normal (%),U2OS; [1],100%
same,Population Pyknosed Nuclei (%),U2OS; [1],10.11% and 14.58%
same,Population Tubulin-Different-Phenotype (%),U2OS; [1],0.71% and 0%
same,Population Apoptotic (%),U2OS; [2],45.33% and 34.38%
same,Population Fragmented Nuclei (%),U2OS; [2],1.25% and 0.79%
same,Population Healthy Nuclei (%),U2OS; [2],83.12% and 73.81%
same,Population Hoechst High Intensity Objects (%),U2OS; [2],0%
same,Population Membrane Permeable-Phenotype (%),U2OS; [2],0.75% and 4.3%
same,Population Mitotic Cells (%),U2OS; [2],54.67% and 65.62%
same,Population Normal (%),U2OS; [2],100%
same,Population Pyknosed Nuclei (%),U2OS; [2],15.62% and 25.4%
same,Population Tubulin-Different-Phenotype (%),U2OS; [2],2.51% and 2.15%
same,Population Apoptotic (%),U2OS; [3],43.33% and 70%
same,Population Fragmented Nuclei (%),U2OS; [3],3.58% and 1.82%
same,Population Healthy Nuclei (%),U2OS; [3],89.7% and 89.09%
same,Population Hoechst High Intensity Objects (%),U2OS; [3],0%
same,Population Membrane Permeable-Phenotype (%),U2OS; [3],0.75% and 3.57%
same,Population Mitochondria Different-Phenotype (%),U2OS; [3],0.12% and 4.08%
same,Population Mitotic Cells (%),U2OS; [3],56.67% and 30%
same,Population Normal (%),U2OS; [3],100%
same,Population Pyknosed Nuclei (%),U2OS; [3],6.72% and 9.09%
same,Population Tubulin-Different-Phenotype (%),U2OS; [3],1.25% and 2.04%
same,Population Apoptotic (%),U2OS; [4],51.65% and 41.67%
same,Population Fragmented Nuclei (%),U2OS; [4],2.12% and 0.6%
same,Population Healthy Nuclei (%),U2OS; [4],85.85% and 77.71%
same,Population Hoechst High Intensity Objects (%),U2OS; [4],0%
same,Population Membrane Permeable-Phenotype (%),U2OS; [4],1.54% and 5.43%
same,Population Mitochondria Different-Phenotype (%),U2OS; [4],1.08% and 10.08%
same,Population Mitotic Cells (%),U2OS; [4],48.35% and 58.33%
same,Population Normal (%),U2OS; [4],100%
same,Population Pyknosed Nuclei (%),U2OS; [4],12.04% and 21.69%
same,Population Tubulin-Different-Phenotype (%),U2OS; [4],3.08% and 5.43%
